Test results from article PMC11445516 (Nature Communications, 2024).

Legend:
[1] = target: human placental alkaline phosphatase (Homo sapiens, UniProt P05187); test: Hydrolysis in human placental alkaline phosphatase solution; format: in vitro ADME; details: human placental ALP 0.5 unit/mL, prodrug 100 μM, Tris pH 7.6, 37 °C
BxPC-3 xenograft = test: Efficacy study in BxPC-3 pancreatic cancer xenograft mouse model; format: in vivo
In short: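 Female Foxn nu/nu mice (4 weeks old on arrival) received 3.5 × 10^6 BxPC-3 cells in 50:50 Cultrex BME:DMEM, injected subcutaneously into the right hind flank. At ~95 mm3 they were stratified into four groups of eight. […] Dosing ran 21 days, then 25 days of follow-up. Caliper volume, (W² × L)/2, and body weight were recorded biweekly. Analysis used a mixed model with Dunnett post hoc.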

[2] = through a range of pH's; cited from earlier work
[3] = previously measured; cited from earlier work

Chain of human placental alkaline phosphatase (P05187 23-535): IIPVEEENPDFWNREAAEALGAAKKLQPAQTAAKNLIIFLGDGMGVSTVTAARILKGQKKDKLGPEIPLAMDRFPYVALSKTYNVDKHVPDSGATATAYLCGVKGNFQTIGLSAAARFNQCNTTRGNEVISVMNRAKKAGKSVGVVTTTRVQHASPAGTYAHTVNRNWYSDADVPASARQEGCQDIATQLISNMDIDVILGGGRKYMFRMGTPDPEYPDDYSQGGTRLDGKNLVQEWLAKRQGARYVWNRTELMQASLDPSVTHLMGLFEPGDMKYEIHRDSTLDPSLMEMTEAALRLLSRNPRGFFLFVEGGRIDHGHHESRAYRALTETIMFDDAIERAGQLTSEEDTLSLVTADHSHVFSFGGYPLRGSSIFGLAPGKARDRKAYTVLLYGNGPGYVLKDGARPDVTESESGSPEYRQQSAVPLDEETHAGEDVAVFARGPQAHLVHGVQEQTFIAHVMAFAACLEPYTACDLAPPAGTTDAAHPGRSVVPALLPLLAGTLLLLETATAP

CC(=O)O[C@H]1C(=O)[C@@]2(C)[C@H]([C@H](OC(=O)c3ccccc3)[C@]3(O)C[C@H](OC(=O)[C@H](OC(=O)OCc4cc(C(=O)O)ccc4OP(=O)(O)O)[C@@H](NC(=O)c4ccccc4)c4ccccc4)C(C)=C1C3(C)C)[C@]1(OC(C)=O)CO[C@@H]1C[C@@H]2O [Compound 8i, 3-((((((1S,2 R)-1-benzamido-3-(((2aR,4S,4aS,6 R,9S,11S,12S,12aR,12bS)-6,12b-diacetoxy-12-(benzoyloxy)-4,11-dihydroxy-4a,8,13,13-tetramethyl-5-oxo-2a,3,4,4a,5,6,9,10,11,12,12a,12b-dodecahydro-1H-7,11-methanocyclodeca[3,4]benzo[1,2-b]oxet-9-yl)oxy)-3-oxo-1-phenylpropan−2-yl)oxy)carbonyl)oxy)methyl)-4-(phosphonooxy)benzoic acid]
Hydrolysis rate in ALP (drug formation rate) [1]: 2.13 pmol/min

CC(=O)O[C@H]1C(=O)[C@@]2(C)[C@H]([C@H](OC(=O)c3ccccc3)[C@]3(O)C[C@H](OC(=O)[C@H](OC(=O)OCc4cc(P(=O)(O)O)ccc4OP(=O)(O)O)[C@@H](NC(=O)c4ccccc4)c4ccccc4)C(C)=C1C3(C)C)[C@]1(OC(C)=O)CO[C@@H]1C[C@@H]2O [Compound 8vi, (3-((((((1S,2 R)-1-benzamido-3-(((2aR,4S,4aS,6 R,9S,11S,12S,12aR,12bS)-6,12b-diacetoxy-12-(benzoyloxy)-4,11-dihydroxy-4ª,8,13,13-tetramethyl−5-oxo-2ª,3,4,4ª,5,6,9,10,11,12,12ª,12b-dodecahydro-1H-7,11-methanocyclodeca[3,4]benzo[1,2-b]oxet-9-yl)oxy)-3-oxo-1-phenylpropan-2-yl)oxy)carbonyl)oxy)methyl)-4-(phosphonooxy)phenyl)phosphonic acid]
Hydrolysis rate in ALP (drug formation rate) [1]: 1.44 pmol/min
Tumor growth inhibition (TGI) (BxPC-3 xenograft; 25 mg/kg PO QOD in saline, following the 21-day dosing period): –15%
Tumor growth inhibition (TGI) (BxPC-3 xenograft; 75 mg/kg PO QOD in saline, following the 25-day observation period): 84%
Toxicity during dosing (BxPC-3 xenograft; 25 and 75 mg/kg PO QOD, 21 days): no appreciable toxicity

CNC(=O)c1ccc(N2C(=S)N(c3ccc(C#N)c(C(F)(F)F)c3)C(=O)C2(C)C)cc1F [Enzalutamide, enzalutamide]
Solubility in water [2]: < 0.1 µg/mL

CC(=O)O[C@H]1C(=O)[C@@]2(C)[C@H]([C@H](OC(=O)c3ccccc3)[C@]3(O)C[C@H](OC(=O)[C@H](O)[C@@H](NC(=O)c4ccccc4)c4ccccc4)C(C)=C1C3(C)C)[C@]1(OC(C)=O)CO[C@@H]1C[C@@H]2O [Paclitaxel, paclitaxel, reference compound]
Tumor growth inhibition (TGI) (BxPC-3 xenograft; 12.5 mg/kg IV QWK in Cremophor EL, following the 21-day dosing period): 78%
Tumor growth inhibition (TGI) (BxPC-3 xenograft; 12.5 mg/kg IV QWK in Cremophor EL, following the 25-day observation period): 51%
Oral bioavailability [3]: < 6%
